Assays:
[1] = molecular target: T1, Human immunodeficiency virus type 1 reverse transcriptase (Human immunodeficiency virus 1, UniProt Q72547); experiment: Inhibition of HIV-1 Reverse transcriptase using poly-(rc)-oligo(dg) as the template primer.
Outline: (§1)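 Purified p66/51 HIV-1 reverse transcriptase. Inhibition read as incorporation of [32P]-TTP into poly(rA)·oligo(dT) or of [32P]GTP into poly(rC)·oligo(dG) homopolymer template-primer.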

CCRF-CEM = experiment: Concentration inhibiting 50% of mock-infected CEM cells.; type: functional; settings: Homo sapiens
Outline: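 Uninfected (mock-infected) CEM-SS cultures exposed to drug. Viability by XTT, expressed as percent of drug-free control. CC50 is the concentration causing 50% cell death. Triplicates on each plate, two sister plates averaged.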

CEM-SS [2] = experiment: 50% inhibitory concentration for cytopathicity of HIV-1 RF in CEM-SS cells; NA=Not active (EC50 uM); type: functional, cell-based, Homo sapiens
Outline: (§2)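 CEM-SS cells infected with HIV-1 RF; drug-induced protection from viral cytopathic effect read by XTT, as percent of uninfected drug-free control. EC50 is the concentration giving 50% protection. Triplicate wells on each plate, two sister plates; the plate EC50s (each a triplicate average) were averaged. XTT results were confirmed by supernatant RT and p24 levels. NA means no inhibition up to the concentration cytotoxic to uninfected cells.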

[3] = molecular target: T1, Human immunodeficiency virus type 1 reverse transcriptase; experiment: Inhibition of HIV-1 Reverse transcriptase using poly-(ra)-oligo(dt) as the template primer.; outline: as §1
CEM-SS [4] = experiment: 50% inhibitory concentration for cytopathicity of HIV-1 RF in CEM-SS cells.; type: functional, cell-based; settings: Homo sapiens; outline: as §2
[5] = Therapeutic index was determined for the compound as CC50/EC50; settings: read-out: TI
Outline: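 Ratio of CC50 (XTT viability, uninfected CEM-SS) to EC50 (XTT protection from HIV-1 RF cytopathicity in CEM-SS). Both values come from triplicates on each plate, two sister plates averaged. NA means no antiviral inhibition up to the cytotoxic concentration.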

CEM-SS [6] = experiment: 50% inhibitory concentration for cytopathicity of HIV-1 RF in CEM-SS cells; NA=Not active; type: functional, cell-based, Homo sapiens; outline: as §2

| SMILES | IC50 [1] | CC50 (CCRF-CEM) | EC50 (CEM-SS [2]) | IC50 ([3]; read-out: IC50) | EC50 (CEM-SS [4]) | selectivity ratio [5] | IC50 [3] | EC50 (CEM-SS [6]) |
| --- | --- | --- | --- | --- | --- | --- | --- | --- |
| CCCCCC=C(c1cc(F)c(OC)c(C(=O)OC)c1)c1cc(F)c(OC)c(C(=O)OC)c1 | 10 µM | 13.4 µM | Not Active | – | – | – | – | – |
| COC(=O)c1cc(C(=CCCCCBr)c2cc(Cl)c(OC)c(C(=O)OC)c2)cc(Cl)c1OC | 11 µM | 98.7 µM | – | 1.9 µM | 2.8 µM | – | – | – |
| COC(=O)CC=C(c1cc(Cl)c(OC)c(C(=O)OC)c1)c1cc(Cl)c(OC)c(C(=O)OC)c1 | 2.2 µM | 13.3 µM | Not Active | > 100 µM | – | – | – | – |
| COC(=O)CCC=C(c1cc(Cl)c(OC)c(C(=O)OC)c1)c1cc(Cl)c(OC)c(C(=O)OC)c1 | 7.2 µM | 29.4 µM | – | > 100 µM | 4.8 µM | 6.1 | – | – |
| COC(=O)c1cc(C(=CCCc2ccccc2)c2cc(Br)c(OC)c(C(=O)OC)c2)cc(Br)c1OC | – | 31.5 µM | Not Active | – | – | – | – | – |
| CCC(=O)CCCC=C(c1cc(Cl)c(OC)c(C(=O)OC)c1)c1cc(Cl)c(OC)c(C(=O)OC)c1 | 1 µM | 24.6 µM | – | – | 2.8 µM | 8.8 | – | – |
| CCC(=O)CCCC=C(c1cc(Cl)c(OC)c(CO)c1)c1cc(Cl)c(OC)c(CO)c1 | – | 14.2 µM | Not Active | – | – | – | – | – |
| COC(=O)CCCCC(c1cc(Cl)c(OC)c(C(=O)OC)c1)c1cc(Cl)c(OC)c(C(=O)OC)c1 | 100 µM | 21.3 µM | Not Active | – | – | – | – | – |
| COC(=O)CCCC=C(c1cc(F)c(OC)c(C(=O)OC)c1)c1cc(F)c(OC)c(C(=O)OC)c1 | – | 68.3 µM | – | – | 1.9 µM | 35.9 | – | – |
| CCC1(CCC/C=C(\c2cc(Cl)c(OC)c(C=O)c2)c2cc(Cl)c(OC)c(CO)c2)OCCO1 | 31.6 µM | 5.8 µM | – | – | – | – | No inhibition | Not Active |
| COC(=O)c1cc(C(=CCCCCN=[N+]=[N-])c2cc(Cl)c(OC)c(C(=O)OC)c2)cc(Cl)c1OC | 1.3 µM | 176 µM | – | 0.8 µM | 7.1 µM | – | – | – |

Source: ChEMBL document CHEMBL1132112, “Novel modifications in the alkenyldiarylmethane (ADAM) series of non-nucleoside reverse transcriptase inhibitors” (J Med Chem, 1999)
